From publication PMC11100303 (RSC Advances, 2024)

Legend:
[1] = pH of compound dissolved in water; format: physicochemical; settings: mean ± S.D., n = 3
[2] = Thermogravimetric analysis; format: physicochemical; settings: TGA, 30 to 350 °C at 10 °C min^−1, nitrogen
Method in brief: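 Samples of 2–5 mg weighed into platinum pans and heated from 30 to 350 °C at 10 °C min−1 under nitrogen purge at 25 mL min−1. T5% taken as the temperature at 5% loss of total sample mass.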

[3] = tested on: Human endocervical epithelial cell line (A2EN); assay: Crystal violet staining for cervical cell morphology; format: cell-based; settings: 24 h treatment, even at 100 mM
[4] = tested on: Human endocervical epithelial cell line (A2EN); assay: MTT assay for cervical cell proliferation / viability; format: cell-based; settings: 24 h treatment, even at high concentrations of 50 mM

SMILES	pH [1]	T5% (onset temperature at 5% mass loss) [2] [°C]	Morphological changes of cervical epithelial cells [3]	Effect on cervical epithelial cell viability [4]
C[N+](C)(C)CCO.O=C([O-])[C@H](O)Cc1ccccc1 [Chol : D-PLA (1 : 1)]	9.02 ± 1.7	94.3	no morphological changes were observed	did not significantly reduce cervical epithelial cell viability
O=C(O)C(O)Cc1ccccc1 [D-PLA, 2-hydroxy-3-phenylpropanoic acid]	2.9 ± 1.2	–	–	–
O=C(O)C(O)Cc1ccccc1 [L-PLA, 2-hydroxy-3-phenylpropanoic acid]	3.2 ± 1.6	156.07	–	–
C[N+](C)(C)C[C@H](O)CC(=O)[O-] [carnitine, L-Carnitine]	–	189.9	–	–
